The results in this text go back to ChEMBL document CHEMBL1781989, “Novel β-carboline-tripeptide conjugates attenuate mesenteric ischemia/reperfusion injury in the rat” (2011).

Test [1] concerns Mus musculus. Description: Analgesic activity in ICR mouse assessed as increase in pain threshold at 0.15 mmol/kg, po after 30 mins by tail flick method (reference value: 5.03 +/- 10.26 %). It counts as functional. On the technique in general: In hot-plate and tail-flick tests a longer latency is read as antinociception.
Test [2] concerns Mus musculus. Put plainly: Analgesic activity in ICR mouse assessed as increase in pain threshold at 0.15 mmol/kg, po after 180 mins by tail flick method (reference value: 8.75 +/- 9.73 %). Format: functional.
The subject of test [3] is Mus musculus. Put plainly: Analgesic activity in ICR mouse assessed as increase in pain threshold at 0.15 mmol/kg, po after 60 mins by tail flick method (reference value: 7.45 +/- 8.03 %). It counts as functional.
The test system of test [4] is Mus musculus. Description: Antiinflammatory activity in ICR mouse assessed as inhibition of xylene-induced ear edema at 0.05 mmol/kg, po administered 30 mins before xylene challenge measured after 2 hrs relative to control. It counts as functional. In short, it runs like this:
(§1)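 Male ICR mice (20 ± 2 g), randomised to test, vehicle (CMC) and aspirin (10 mg/kg oral) groups. Test agents given orally as CMC suspension. After 30 min, 0.03 mL xylene applied to both faces of the right ear, left ear as control. At 2 h mice were killed and 7 mm ear punches weighed. Edema is the right-minus-left weight, and inhibition is taken against vehicle.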

Test [5] concerns Mus musculus. Description: Analgesic activity in ICR mouse assessed as increase in pain threshold at 0.15 mmol/kg, po after 120 mins by tail flick method (reference value: 8.09 +/- 13.28 %). Format: functional.
For test [6], the system named is Mus musculus. Put plainly: Antiinflammatory activity in po dosed ICR mouse assessed as inhibition of xylene-induced ear edema administered 30 mins before xylene challenge measured after 2 hrs. Format: functional, organism-based. In short, it runs like this: as §1
Test [7] has as its system Mus musculus. Description: Antiinflammatory activity in ICR mouse assessed as inhibition of xylene-induced ear edema at 0.10 mmol/kg, po administered 30 mins before xylene challenge measured after 2 hrs relative to control. Format: functional. In short, it runs like this: as §1
For test [8], the system named is Mus musculus. Put plainly: Analgesic activity in ICR mouse assessed as increase in pain threshold at 0.15 mmol/kg, po after 150 mins by tail flick method (reference value: 9.02 +/- 12.19 %). Format: functional.
The test system of test [9] is Mus musculus. Put plainly: Analgesic activity in ICR mouse assessed as increase in pain threshold at 0.15 mmol/kg, po after 90 mins by tail flick method (reference value: 7.53 +/- 11.54 %). Format: functional.
The test system of test [10] is Mus musculus. Put plainly: Antiinflammatory activity in ICR mouse assessed as inhibition of xylene-induced ear edema at 0.15 mmol/kg, po administered 30 mins before xylene challenge measured after 2 hrs relative to control. Format: functional. A digest of the protocol: as §1
Test [11] deals with Mus musculus. Put plainly: Analgesic activity in ICR mouse assessed as increase in pain threshold at 0.05 mmol/kg, po after 60 mins by tail flick method (reference value: 7.45 +/- 8.03 %). It counts as functional.
In test [12] the test system is Mus musculus. Description: Analgesic activity in ICR mouse assessed as increase in pain threshold at 0.05 mmol/kg, po after 120 mins by tail flick method (reference value: 8.09 +/- 13.28 %). Format: functional.
In test [13] the test system is Mus musculus. Put plainly: Analgesic activity in ICR mouse assessed as increase in pain threshold at 0.05 mmol/kg, po after 90 mins by tail flick method (reference value: 7.53 +/- 11.54 %). It counts as functional.
In test [14] the test system is Mus musculus. Description: Analgesic activity in ICR mouse assessed as increase in pain threshold at 0.10 mmol/kg, po after 120 mins by tail flick method (reference value: 8.09 +/- 13.28 %). Format: functional.
In test [15] the test system is Mus musculus. Put plainly: Analgesic activity in ICR mouse assessed as increase in pain threshold at 0.10 mmol/kg, po after 30 mins by tail flick method (reference value: 5.03 +/- 10.26 %). It counts as functional.
Test [16] deals with Mus musculus. Put plainly: Analgesic activity in ICR mouse assessed as increase in pain threshold at 0.05 mmol/kg, po after 30 mins by tail flick method (reference value: 5.03 +/- 10.26 %). It counts as functional.
The test system of test [17] is Mus musculus. Put plainly: Analgesic activity in ICR mouse assessed as increase in pain threshold at 0.10 mmol/kg, po after 180 mins by tail flick method (reference value: 8.75 +/- 9.73 %). It counts as functional.
The subject of test [18] is Mus musculus. Put plainly: Analgesic activity in ICR mouse assessed as increase in pain threshold at 0.05 mmol/kg, po after 150 mins by tail flick method (reference value: 9.02 +/- 12.19 %). Format: functional.
Test [19] concerns Mus musculus. Put plainly: Analgesic activity in ICR mouse assessed as increase in pain threshold at 0.10 mmol/kg, po after 90 mins by tail flick method (reference value: 7.53 +/- 11.54 %). Format: functional.
Test [20] concerns Mus musculus. Description: Analgesic activity in ICR mouse assessed as increase in pain threshold at 0.05 mmol/kg, po after 180 mins by tail flick method (reference value: 8.75 +/- 9.73 %). Format: functional.
In test [21] the test system is Mus musculus. Description: Analgesic activity in ICR mouse assessed as increase in pain threshold at 0.10 mmol/kg, po after 150 mins by tail flick method (reference value: 9.02 +/- 12.19 %). Format: functional.
In test [22] the test system is Mus musculus. Put plainly: Analgesic activity in ICR mouse assessed as increase in pain threshold at 0.10 mmol/kg, po after 60 mins by tail flick method (reference value: 7.45 +/- 8.03 %). It counts as functional.
The test system of test [23] is Mus musculus. Description: Analgesic activity in ICR mouse assessed as increase in pain threshold at 0.15 mmol/kg, ip after 120 mins by tail flick method (reference value: 8.09 +/- 13.28 %). It counts as functional.
The subject of test [24] is Mus musculus. Put plainly: Analgesic activity in ICR mouse assessed as increase in pain threshold at 0.15 mmol/kg, ip after 90 mins by tail flick method (reference value: 7.53 +/- 11.54 %). It counts as functional.
Test [25] relates to Mus musculus. Put plainly: Analgesic activity in ICR mouse assessed as increase in pain threshold at 0.15 mmol/kg, ip after 60 mins by tail flick method (reference value: 7.45 +/- 8.03 %). Format: functional.
The subject of test [26] is Mus musculus. Put plainly: Analgesic activity in ICR mouse assessed as increase in pain threshold at 0.15 mmol/kg, ip after 30 mins by tail flick method (reference value: 5.03 +/- 10.26 %). Format: functional.
Test [27] has as its system Mus musculus. Put plainly: Analgesic activity in ICR mouse assessed as increase in pain threshold at 0.15 mmol/kg, ip after 180 mins by tail flick method (reference value: 8.75 +/- 9.73 %). Format: functional.
Test [28] has as its system Mus musculus. Description: Analgesic activity in ICR mouse assessed as increase in pain threshold at 0.15 mmol/kg, ip after 150 mins by tail flick method (reference value: 9.02 +/- 12.19 %). Format: functional.
The test system of test [29] is Rattus norvegicus. Description: Antioxidant activity in mesenteric ischemia/reperfusion injury Wistar rat model ileum assessed as restoration of glutathione levels at 20 mg/kg, ip administered 15 mins before and 1 hr after initiation of reperfusion by Beutler's method. Format: functional, organism-based. On the set-up: dose 20 mg/kg. In short, it runs like this: (§2)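 Dosing 20 mg/kg ip 15 min before and 1 h after reperfusion onset. Intestinal MDA measured by the Beuge and Aust method as nmol/g tissue, and GSH by the Beutler method as µmol/g tissue.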

Test [30] concerns Rattus norvegicus. Put plainly: Antiinflammatory activity in mesenteric ischemia/reperfusion injury Wistar rat model ileum assessed as reduction of mucosal damage at 20 mg/kg, ip administered 15 mins before and 1 hr after initiation of reperfusion by hematoxylin-eosin staining. Format: functional, organism-based. Further details: dose 20 mg/kg. A digest of the protocol: (§3)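 Male Wistar rats (250–300 g) under pentobarbital (80 mg/kg ip) at 37 °C. Drug 20 mg/kg ip 15 min before reperfusion and 1 h into reperfusion, saline to other groups. Terminal ileum (10 mm) snap-frozen, cut at 4–5 µm by cryostat, stained with H&E, and viewed by light microscopy.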

Test [31] deals with Rattus norvegicus. Put plainly: Antioxidant activity in mesenteric ischemia/reperfusion injury Wistar rat model assessed as decrease of myeloperoxidase activity in intestinal tissue at 20 mg/kg, ip administered 15 mins before and 1 hr after initiation of reperfusion. Format: functional, organism-based. Further details: dose 20 mg/kg.
For test [32], the system named is Rattus norvegicus. Put plainly: Antiinflammatory activity in mesenteric ischemia/reperfusion injury Wistar rat model assessed as reduction of focal denudation of epithelium villi at 20 mg/kg, ip administered 15 mins before and 1 hr after initiation of reperfusion by hematoxylin-eosin staining. Further details: dose 20 mg/kg. It counts as functional, organism-based. In short, it runs like this:
as §3

For test [33], the system named is Rattus norvegicus. Put plainly: Antioxidant activity in mesenteric ischemia/reperfusion injury Wistar rat model ileum assessed as decrease of malondialdehyde levels at 20 mg/kg, ip administered 15 mins before and 1 hr after initiation of reperfusion by Beuge's method. On the set-up: dose 20 mg/kg. It counts as functional, organism-based. In short, it runs like this:
as §2

Active and inactive are the calls of the source. Non-standard residues stand in square brackets, D forms with d. Residues, ends and D or L forms follow the SMILES beside them. Tpi = O=C(O)[C@@H]1Cc2c([nH]c3ccccc23)CN1

As a reminder, the inhibition in vivo is the percentage by which the read-out fell short of the control. As to `N=C(N)NCCC[C@H](NC(=O)[C@@H]1Cc2c([nH]c3ccccc23)CN1)C(=O)N[C@@H](Cc1ccccc1)C(=O)N[C@@H](Cc1c[nH]c2ccccc12)C(=O)O` (H-[Tpi]RFW-OH), the Activity in test [1] is reported as 38.16%; in test [2], 21.55%; in [3], 35.13%; in test [5] it was 37.12%; in [8] it was 29.38%; in [9], 46.08%. For the same molecule, the inhibition in vivo at 50 µmol/kg in [4] amounted to 11.3%. Also, the inhibition result in [6] is “Dose-dependent effect”. Also, in test [7], the inhibition in vivo at 100 µmol/kg amounted to 26.5%. In addition, the inhibition in vivo at 150 µmol/kg in [10] is 57%.
Regarding `O=C(O)[C@H](Cc1c[nH]c2ccccc12)NC(=O)[C@H](Cc1ccccc1)NC(=O)[C@H](Cc1ccc(O)cc1)NC(=O)[C@@H]1Cc2c([nH]c3ccccc23)CN1` (H-[Tpi]YFW-OH), the Activity in test [1] was determined as 35.75%; in test [2], 20.94%; in [3], 41.18%; in test [5], 30.25%; in test [8] it was 28.87%; in test [9], 43.23%. For the same molecule, the inhibition in vivo at 50 µmol/kg in test [4] came out at 16.2%. Besides, in [6], the inhibition entry was “Dose-dependent effect”. Further, the inhibition in vivo at 100 µmol/kg in [7] is 32.9%. For the same molecule, the inhibition in vivo at 150 µmol/kg in test [10] came to 50.9%.
Regarding `NCCCC[C@H](NC(=O)[C@@H]1Cc2c([nH]c3ccccc23)CN1)C(=O)N[C@@H](Cc1ccccc1)C(=O)N[C@@H](Cc1c[nH]c2ccccc12)C(=O)O` (H-[Tpi]KFW-OH), the Activity in [11] was found to be 26.54%; in test [12] it was 18.99%; in test [13], 23.58%; in [1], 44.27%; in [2], 25.69%; in [3], 52.22%. The Activity in test [14] was determined as 23.08%; in test [15] it was 32.32%; in test [5] it was 41.28%; in [16], 11.55%; in test [17] it was 14.38%; in [18] it was 15.43%. Further, the Activity in [19] was 38.33%; in test [20], 9.06%; in test [21], 21.39%; in test [22], 34.48%; in test [8] it was 29.04%; in test [9], 54.39%. The inhibition in vivo at 50 µmol/kg in test [4] was found to be 28.3%. In addition, in test [6], the inhibition result was “Dose-dependent effect”. Also, the inhibition in vivo at 100 µmol/kg in test [7] was 45.4%. For the same molecule, the inhibition in vivo at 150 µmol/kg in [10] is 55.2%.
`CN1CC[C@]23c4c5ccc(O)c4O[C@H]2[C@@H](O)C=C[C@H]3[C@H]1C5` [MORPHINE]: the Activity in test [23] is listed as 98.78%; in test [24], 139.03%; in test [25], 175.78%; in test [26], 142.2%; in test [27], 57.43%; in [28], 64.55%.
Turning to `CC(C)C[C@H](NC(=O)[C@@H]1Cc2c([nH]c3ccccc23)CN1)C(=O)N[C@@H](Cc1ccccc1)C(=O)N[C@@H](Cc1c[nH]c2ccccc12)C(=O)O` (H-[Tpi]LFW-OH), the Activity in test [11] is 23.45%; in test [12], 17.97%; in test [13], 20.65%; in test [1], 48.25%; in test [2], 18.86%; in [3], 59.37%. Besides, the Activity is 25.45% in test [14]; 35.41% in test [15]; 34.55% in [5]; 29.22% in test [16]; 13.42% in [17]; 8.23% in test [18]. For the same molecule, the Activity is 32.73% in [19]; 7.46% in test [20]; 22.13% in [21]; 37.65% in test [22]; 25.46% in test [8]; 44.67% in [9]. Further, the outcome in test [29], in test [30], in test [31], in test [32] and in test [33] was Active. For the same molecule, the inhibition in vivo at 50 µmol/kg in [4] was found to be 38.7%. The inhibition entry in test [6] was “Dose-dependent effect”. Besides, in test [7], the inhibition in vivo at 100 µmol/kg came out at 49.6%. In addition, the inhibition in vivo at 150 µmol/kg in test [10] is 60.7%.
